The record followed here is ChEMBL document CHEMBL4825662 (J Med Chem, 2021).

In brackets after ≈: the same amount, converted by molar mass. Where only a bound is given, the exact number is not on record here.

One series addresses Fusion glycoprotein F0 (Human respiratory syncytial virus A (strain A2), UniProt P03420). Nature of the series: Inhibition of Respiratory syncytial virus fusion protein. The method in brief:
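293T cells cotransfected with codon-optimized RSV A2 F plasmid and a GAL4-responsive luciferase reporter, mixed after 24 h with a second 293T population expressing GAL4-NF-κB transactivator. Threefold serial compound dilutions present during mixing; F-mediated fusion read as luciferase after 24 h. IC₅₀ averaged over at least two testing occasions.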

For series [1], the system named is Human orthopneumovirus. Nature of the series: Antiviral activity against Respiratory syncytial virus A2 by Plaque reduction assay. It is filed as functional, organism-based. In short, it runs like this: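 Vero cells were infected with RSV A2 for 48 h with compound at 0.01 nM to 100 μM. Plaques were detected by immunostaining. Values are the average of at least two testing occasions.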

The subject of series [2] is Human orthopneumovirus. Nature of the series: Antiviral activity against Respiratory syncytial virus A2 infected in African green monkey Vero cells by Plaque reduction assay. It is filed as functional, organism-based.
A short description of series [3]: Cytotoxicity against African green monkey Vero cells by MTT assay. It is filed as cell-based. The conditions noted are these: chlorocebus sabaeus. The method in brief:
(§1)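 Viability was assessed by MTT after culture with compound at 0.01 nM to 100 μM, run in parallel with plaque reduction assays. Values are the average of at least two testing occasions.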

Series [4] is described as follows: Intrinsic clearance in Sprague-Dawley rat liver microsomes preincubated followed by NADPH addition and measured up to 45 mins by LC-MS/MS analysis. In kind it is ADME, Microsome.
Series [5] is described as follows: Intrinsic clearance in Beagle dog liver microsomes preincubated followed by NADPH addition and measured up to 45 mins by LC-MS/MS analysis. In kind it is ADME, Canis lupus familiaris, Microsome.
Series [6] is described as follows: Intrinsic clearance in human liver microsomes preincubated followed by NADPH addition and measured up to 45 mins by LC-MS/MS analysis. In kind it is ADME, Microsome.
Series [7] is described as follows: Apparent permeability across basolateral side to apical side in MDCK-MDR1 cells at 10 uM measured at 60 mins by LC-MS/MS analysis. In kind it is ADME, cell-based, Canis lupus familiaris. The following applies: dog.
Series [8] is described as follows: Thermodynamic solubility in PBS at 1 to 100 uM at pH 7.4 by HPLC-UV method. The conditions noted are these: dose 1-100 µM, read-out: Therm_solubility. It is filed as physicochemical.
Series [9] is described as follows: Apparent permeability across apical to basolateral side in MDCK-MDR1 cells at 10 uM measured at 60 mins by LC-MS/MS analysis. In kind it is ADME, cell-based, Canis lupus familiaris. The following applies: dog.
A short description of series [10]: Efflux ratio of apparent permeability in MDCK-MDR1 cells at 10 uM measured at 60 mins by LC-MS/MS analysis. The following applies: dog. It is filed as ADME, cell-based, Canis lupus familiaris.
Series [11] is described as follows: Cytotoxicity against human HepG2 cells by MTT assay. In kind it is cell-based. In short, it runs like this: as §1
Series [12] deals with Human orthopneumovirus. Nature of the series: Antiviral activity against Respiratory syncytial virus A2 infected in human Huh7 cells by Plaque reduction assay. It is filed as functional, organism-based. The conditions noted are these: A2, Huh-7. In short, it runs like this: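 Huh-7 cells were infected with RSV strain A2 in the presence of compound. Values are the average of at least two testing occasions.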

The subject of series [13] is Human orthopneumovirus. Nature of the series: Antiviral activity against Respiratory syncytial virus A2 infected in human Hep2 cells by Plaque reduction assay. It is filed as functional, organism-based. The conditions noted are these: A2, HEp-2. In short, it runs like this:
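Hep2 cells were infected with RSV strain A2 in the presence of compound. Plaques were detected by immunostaining after 48 h. Values are the average of at least two testing occasions.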

A short description of series [14]: Cytotoxicity against human Hep2 cells. It is filed as cell-based. The conditions noted are these: HEp-2 cells. The method in brief:
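Hep2 cells were cultured in parallel with the plaque assays at compound concentrations of 0.01 nM to 100 μM. Viability was read by MTT, CellTox green or CellTiter-Glo.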

A short description of series [15]: Protein binding in rat plasma assessed as unbound fraction at 5 uM by LC-MS/MS analysis based equilibrium dialysis method. In kind it is ADME, cell-free.
Series [16] can be described thus: Protein binding in dog plasma assessed as unbound fraction at 5 uM by LC-MS/MS analysis based equilibrium dialysis method. It is filed as ADME, cell-free, Canis lupus familiaris.
The nature of series [17]: Protein binding in human plasma assessed as unbound fraction at 5 uM by LC-MS/MS analysis based equilibrium dialysis method. It is filed as ADME, cell-free.
Series [18] can be described thus: Cmax in Sprague-Dawley rat at 5 mg/kg, po administered via gavage measured after 0.02 to 24 hrs by tandem liquid chromatography/mass spectrometry. It is filed as ADME, organism-based. Also noted: route oral, dose 5 mg/kg, time upper 24 hrs, time lower 0.02 hrs. The conditions noted are these: in vivo. The method in brief: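 Male Sprague–Dawley rats weighing 200–250 g, 3 per route, were used. The i.v. bolus was 1 mg/kg at 1 mg/mL in 40:60 dimethylacetamide/saline. Oral gavage doses were 5 or 10 mg/kg at 5 mg/mL in 1% methyl cellulose with 0.1% Tween 80. Heparinized blood was taken at 0.02–24 h (ten time points). Plasma was analyzed by LC-MS/MS after acetonitrile precipitation.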

Series [19] in a line: Clearance in Sprague-Dawley rat at 1 mg/kg, iv administered […] measured after 0.02 to 24 hrs by tandem liquid chromatography/mass spectrometry. It is filed as ADME, organism-based. The conditions noted are these: in vivo, time 0.02-24 hrs.
The nature of series [20]: Volume of distribution at steady state in Sprague-Dawley rat at 1 mg/kg, iv administered […] measured after 0.02 to 24 hrs by tandem liquid chromatography/mass spectrometry. It is filed as ADME, organism-based. The following applies: in vivo, time 0.02-24 hrs, read-out: Vdss. The method in brief:
(§2)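 Male Sprague–Dawley rats (200–250 g), 3 per route. IV bolus at 1 mg/kg, 1 mg/mL in 40:60 dimethylacetamide/saline; oral gavage at 5 or 10 mg/kg, 5 mg/mL in 1% methyl cellulose, 0.1% Tween 80 in water. Serial blood at 0.02–24 h (ten points) into heparin, spun at 4 °C, plasma frozen; acetonitrile protein precipitation, ESI LC-MS/MS with matrix curve and internal standards.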

A short description of series [21]: Oral bioavailability in Sprague-Dawley rat at 10 mg/kg administered via gavage measured after 0.02 to 24 hrs by tandem liquid chromatography/mass spectrometry. In kind it is ADME, organism-based. The conditions noted are these: in vivo, time 0.02-24 hrs. The method in brief:
as §2

Fusion glycoprotein F0, sequence (P03420 26-109 limits assumed): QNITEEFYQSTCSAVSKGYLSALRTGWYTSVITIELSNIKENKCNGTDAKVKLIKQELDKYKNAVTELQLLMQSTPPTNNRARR
Fusion glycoprotein F0, sequence (P03420 137-574 limits assumed): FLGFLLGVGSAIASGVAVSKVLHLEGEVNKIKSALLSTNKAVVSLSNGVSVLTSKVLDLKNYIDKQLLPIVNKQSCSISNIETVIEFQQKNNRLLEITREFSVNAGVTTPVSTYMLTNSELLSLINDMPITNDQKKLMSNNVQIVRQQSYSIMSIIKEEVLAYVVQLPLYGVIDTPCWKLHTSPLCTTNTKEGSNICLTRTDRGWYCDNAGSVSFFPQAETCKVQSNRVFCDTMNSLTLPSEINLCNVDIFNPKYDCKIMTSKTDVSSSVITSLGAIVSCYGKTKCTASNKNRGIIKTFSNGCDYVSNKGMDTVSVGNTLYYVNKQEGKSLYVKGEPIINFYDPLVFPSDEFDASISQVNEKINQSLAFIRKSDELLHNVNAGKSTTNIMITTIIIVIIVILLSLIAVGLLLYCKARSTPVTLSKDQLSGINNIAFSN

Consider `CC(C)CCn1c(CN2C(=O)C3(CC3)c3ccncc32)nc2cc(CN)ccc21`, for which inhibition at Fusion glycoprotein F0 was half-maximal at 0.9 nM (IC50). Also, the EC50 in the series with Human orthopneumovirus [1] came out at 2.1 nM.
The molecule `CC(C)CCn1c(CN2C(=O)C3(CC3)c3c(Cl)cccc32)nc2cc(CN)ccc21` registered a concentration for a half-maximal effect (EC50) in the series on Human orthopneumovirus [2] of 181 nM. For the same molecule, the CC50 in series [3] was determined as 5200 nM.
Take `O=C1N(Cc2nc3cc(Cl)ccc3n2CCCC(F)(F)F)c2cc(F)ccc2C12CC2`: the midpoint of the response in the series on Human orthopneumovirus [2], the EC50, lay at 5.4 nM. Besides, the CC50 in series [3] was over 25000 nM. The Microsomal intrinsic clearance in [4] worked out at 71.3 µL/min. The molecule also gave an intrinsic clearance in [5] of 328 µL/min. Besides, the “intrinsic clearance (CLint)” value in series [6] stood at 177 µL/min. Also, in series [7], the Papp B→A at 1 h, 10 µM was determined as 0.14 ×10⁻⁶ cm/s.
In series [4], `CS(=O)(=O)CCCn1c(CN2C(=O)C3(CC3)c3ccc(F)cc32)nc2cc(CN)ccc21` yielded a Microsomal intrinsic clearance of 3.63 µL/min. For the same molecule, the intrinsic clearance in series [5] worked out at 5.34 µL/min. Further, the “intrinsic clearance (CLint)” value in series [6] came out at 3.78 µL/min. Besides, in series [8], the solubility thermodynamic was 2600 µM (≈ 1180 µg/mL). The Papp A→B at 1 h, 10 µM in [9] (MDCK-MDR1) is 0.24 ×10⁻⁶ cm/s. Moreover, the Papp B→A at 1 h, 10 µM in series [7] was found to be 0.79 ×10⁻⁶ cm/s. Further, the efflux ratio at 1 h, 10 µM in [10] (MDCK-MDR1) was 3.26. In series [11], this molecule displayed a CC50 of over 25000 nM. The EC50 with Human orthopneumovirus [12] came to 5.7 nM.
For the molecule `NC(=O)c1ccc2c(c1)nc(CN1C(=O)C3(CC3)c3ccc(F)cc31)n2CCCC(F)(F)F`, the response with Human orthopneumovirus [13] was half-maximal at 13.7 nM (EC50). In series [14], this molecule registered a cytotoxic concentration (CC50) of over 20000 nM.
As to `N#Cc1ccc2c(c1)nc(CN1C(=O)C3(CC3)c3ccc(F)cc31)n2CCCC(F)(F)F`, the concentration giving a half-maximal response (EC50) in the series on Human orthopneumovirus [2] amounted to 444 nM. The same molecule yielded a CC50 in series [11] of 23700 nM.
On to `CC(C)CCn1c(CN2C(=O)C3(CCCC3)c3ccccc32)nc2cc(CN)ccc21`, for which a half-maximal effect in the series on Human orthopneumovirus [2] (EC50) was put at 580 nM. In [3], this molecule gave a CC50 of 9940 nM.
Molecule `NCc1ccc2c(c1)nc(CN1C(=O)C3(CC3)c3ccc(F)cc31)n2CCCCO` showed a CC50 in series [11] of over 25000 nM. The same molecule showed an EC50 in the series on Human orthopneumovirus [12] of 3.6 nM.
`CC(C)CCn1c(CN2C(=O)C3(CC3)Oc3ccccc32)nc2cc(CN)ccc21` showed an EC50 in the series on Human orthopneumovirus [2] of 1700 nM. In addition, the CC50 in series [3] is 22700 nM.
In the series on Human orthopneumovirus [13], `N=C(N)NCc1ccc2c(c1)nc(CN1C(=O)C3(CC3)c3ccc(F)cc31)n2CCCC(F)(F)F` came in with an EC50 of 21.1 nM. This molecule gave a CC50 in [14] of over 20000 nM.
In the case of `CC(C)CCn1c(CN2C(=O)C3(CC3)c3cccc(F)c32)nc2cc(CN)ccc21`, in the series with Human orthopneumovirus [2], the EC50 was 40.8 nM. In addition, it took 31100 nM to reach half-maximal cytotoxicity in series [3] (CC50). Moreover, the fraction unbound at 5 µM in [15] was determined as 0.104; in series [16], 0.147; in series [17], 0.42. This molecule displayed a Microsomal intrinsic clearance in [4] of 37.8 µL/min. The intrinsic clearance in series [5] turned out to be 2.23 µL/min. For the same molecule, the “intrinsic clearance (CLint)” value in series [6] was 7 µL/min. Besides, in [8], the solubility thermodynamic turned out to be 1230 µM (≈ 500 µg/mL). Also, the Papp in series [9] (mdck-mdr1, 1 h, 10 µM) is 0.19 10^-6 cm/s. Also, the Ratio in [10] (mdck-mdr1, 1 h, 10 µM) is given as 227. The Cmax in series [18] was determined as 31.3 ng/mL. Also, in [19], the clearance is 108 mL/min/kg. Besides, the Vd in series [20] is 11.9 L/kg. The bioavailability in [21] amounted to 8.8%.
For `N=C(N)c1ccc2c(c1)nc(CN1C(=O)C3(CC3)c3ccc(F)cc31)n2CCCC(F)(F)F`, in the series with Human orthopneumovirus [13], the EC50 is 0.5 nM. Moreover, the CC50 in series [14] was over 20000 nM.
Consider `CC(C)CCn1c(CN2C(=O)C3(CC3)Cc3ccccc32)nc2cc(CN)ccc21`, for which the EC50 in the series on Human orthopneumovirus [2] turned out to be 3400 nM. In series [3], this molecule returned a CC50 of 33400 nM.
